Measurements pooled from the literature.
Lines come from different studies, so protocols differ.

C=CC(=O)N(C)CCOc1c(N)ncnc1-c1cc(F)cc(NC(=O)c2ccc(C3CC3)cc2F)c1C
Tmax (human, blood; oral, 5 mg, single dose, healthy volunteers): 0.52 h

CCCCOC(=O)N1CCN(C(=O)[C@H](CP(=O)(O)O)NC(=O)c2cc(N3CC[C@H](OC)C3)nc(-c3ccccc3)n2)CC1
Tmax (human, plasma; subcutaneous, 16 mg, single dose): 0.733 h

CC(C)n1cc(C#N)c2cc(-n3cc(C(=O)O)cn3)ccc21
Tmax (human, plasma; oral, 600 mg, multiple doses, once daily, steady state): 3.5 h

CC(C)(Sc1ccncc1-c1ccc(C#N)c2ccccc12)C(=O)O
Tmax (male human, plasma; oral, 1 mg, multiple doses, once daily): 0.5 h

COc1ccc([C@@H]2CN(C(=O)[C@@H](O)CO)C[C@@]2(C)[C@@H](C)O)cc1OC1CN(c2ccc(C)cn2)C1
Tmax (human, plasma; oral, 5 mg, single dose, healthy volunteers): 1.5 h

C#C[C@]1(COP(=O)(O)OP(=O)(O)OP(=O)(O)O)O[C@@H](n2cnc3c(N)nc(F)nc32)C[C@@H]1O
Tmax (human, plasma; oral, 30 mg, single dose): 24 h

C[C@@H](c1ccc2nccn2c1)n1nnc2ncc(-c3cnn(C)c3)nc21
Tmax (human, plasma; oral, 200 mg): 2.5 h

Nc1cc(C(F)(F)F)c(-c2cc(N3CCOCC3)nc(N3CCOCC3)n2)cn1
Tmax (human, plasma; oral, 100 mg/day, patients): 1.5 h

CC(C)n1nc(-c2ccc3oc(N)nc3c2)c2c(N)ncnc21
Tmax (human, plasma; oral, 3 mg, multiple doses, once daily, patients): 0.97 h

CO[C@@H]1[C@H](OC(=O)N2CC(CCN3CCOCC3)C2)CC[C@]2(CO2)[C@H]1[C@@]1(C)O[C@@H]1CC=C(C)C
Tmax (human, plasma; subcutaneous, 3.6 mg, single dose, healthy volunteers): 0.25 h

CCc1nc2c(C)cc(N3CCN(CC(=O)N4CC(O)C4)CC3)cn2c1N(C)c1nc(-c2ccc(F)cc2)c(C#N)s1
Tmax (human, plasma; oral, 150 mg, fed, healthy volunteers): 1 h

NS(=O)(=O)NCCNc1nonc1C(=NO)Nc1ccc(F)c(Br)c1
Tmax (human, plasma; oral, 400 mg, multiple doses, twice daily, steady state, patients): 2 h

C#Cc1cccc(Nc2ncnc3cc(OCCOC)c(OCCOC)cc23)c1
Tmax (human, plasma; oral, 50 mg, patients): 4 h

C[C@@]1(c2cc(NC(=O)c3ccc(C#N)cn3)ccc2F)C=CSC(N)=N1
Tmax (human, plasma; oral, 150 mg, single dose): 1.5 h

O=C(O)C[C@H](O)C[C@H](O)/C=C/c1c(C2CC2)nc2ccccc2c1-c1ccc(F)cc1
Tmax (human, plasma; oral, 2 mg, single dose, fed, healthy volunteers, tablet): 1.13 h

Cn1cc(-c2ccc(S(=O)(=O)[C@@H]3C[C@@H](C(=O)NC4(C#N)CC4)N(C(=O)C4(C(F)(F)F)CC4)C3)c(C(F)(F)F)c2)cn1
Tmax (human, plasma; oral, 30 mg, single dose, fasted, healthy volunteers): 4.51 h

CCO[C@H]1CCN(Cc2c(OC)cc(C)c3[nH]ccc23)[C@H](c2ccc(C(=O)O)cc2)C1
Tmax (human, plasma; oral, 25 mg, multiple doses, twice daily, patients): 2 h

CCc1nc(C(N)=O)c(Nc2ccc(N3CCC(N4CCN(C)CC4)CC3)c(OC)c2)nc1NC1CCOCC1
Tmax (human, plasma; oral, 200 mg, multiple doses, patients): 5.92 h

CC(C)(O)c1ccccc1-c1ccc2[nH]c(/C=C/c3ccc(C(F)(F)F)cc3)nc2c1
Tmax (male human, plasma; oral, 2 mg, single dose, fasted): 3.94 h

C[C@@H](Nc1cc(F)cc(F)c1)c1cc(C(=O)N(C)C)cc2c(=O)cc(N3CCOCC3)oc12
Tmax (human, plasma; oral, 240 mg, single dose, patients): 1.75 h
